# Columns and labels:
# [1] = molecular target: natriuretic peptide clearance receptor (NPRC), tagged with green fluorescence protein (UniProt P17342); experiment: AlphaScreen or HTRF
# [2] = system: human renal fibroblasts (HRFs); experiment: Differentiation to myofibroblasts; type: cell-based; details: 10^−6 M, TGFβ−1 5 ng/mL
# Procedure, shortened: (§1)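 Fibroblasts were serum-starved in 0.01% FBS for 48 h, then given TGFβ-1 (5 ng/ml) with or without test compound (10−6 M) for 24, 48 and 72 h. For immunostaining, cells were fixed in 4% formaldehyde, permeabilised with 0.2% Triton X-100, and stained with anti-α-SMA (1:200, 4 °C overnight), a Texas Red secondary and DAPI; confocal images were scored as corrected total cell fluorescence. For western blots, NP-40 lysates were probed for α-SMA and normalised to GAPDH.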
# [3] = system: human cardiac fibroblasts (HCFs); experiment: Live-cell real-time proliferation imaging; type: cell-based; details: 10^−6 M, similar to vehicle (Supplemental Table 1)
# [4] = system: human cardiac fibroblasts (HCFs); experiment: Differentiation to myofibroblasts; type: cell-based; details: 10^−6 M, TGFβ−1 5 ng/mL
# Procedure, shortened: as §1
# [5] = system: human cardiac fibroblasts (HCFs); experiment: Fibroblast proliferation quantified by cell counting, HCFs; type: cell-based; details: 10^−6 M, TGFβ−1 5 ng/ml, 72 hours, trypan blue, Cedex XS Analyzer (Supplemental Table 2)
# Procedure, shortened: (§2)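 Fibroblasts at passages 4–8, purity checked by vimentin immunostaining, were counted, seeded in complete medium and held overnight at 37 °C, 5% CO2. Medium was replaced with fresh medium containing TGFβ-1 (5 ng/ml) alone or with test compound (10−8, 10−7 or 10−6 M) for 8 or 72 h. Cells were then trypsinized, stained with 0.2% trypan blue and counted on an automated analyzer.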
# parental HEK293 cells = experiment: cGMP generation in parental; type: cell-based, human; details: levels similar to vehicle treatment (Supplemental Figure 2)
# Procedure, shortened: (§3)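 HEK293 cells stably expressing human pGC-A or pGC-B, or parental cells, were kept in DMEM with 10% FBS and 250 ug/ml G418. Cells were grown overnight to 80–90% confluency. They were treated for 10 min with serial concentrations (10−10 to 10−6 M) in HBSS containing 0.1% BSA, 2 mM HEPES and 0.5 mM IBMX; buffer alone served as vehicle. After a PBS wash and lysis in 0.1 M HCl, intracellular cGMP was measured by ELISA.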
# [6] = system: human renal fibroblasts (HRFs); experiment: Live-cell real-time proliferation imaging; type: cell-based; details: 10^−6 M, similar to vehicle (Supplemental Table 1)
# Plasma CNP-like levels = type: in vivo, Fischer rats; details: low, medium and high dose (4.55, 45.5, 455 pmol/kg/min) IV infusion 75 min, normal rats, RIA, n=4/group
# Procedure, shortened: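 They then received a 75 min continuous IV infusion (15 min lead-in) of native peptide, analogue or 0.9% saline vehicle with inulin. Infusion rate was weight-adjusted. Blood was taken after the 60 min clearance period. A non-equilibrium RIA used a CNP-sequence antibody (standard curve 0.5–128 pg; <1% cross-reactivity with ANP, BNP).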
# [7] = system: human renal fibroblasts (HRFs); experiment: cGMP generation in human primary renal fibroblasts; type: cell-based
# Procedure, shortened: (§4)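 Primary human cardiac and renal fibroblasts, checked for purity by vimentin staining, were used at passages 4–8. Cells grown to 80% confluency were treated for 10 min with buffer (HBSS, 0.1% BSA, 2 mM HEPES, 0.5 mM IBMX) alone or with test compound at 10−8, 10−7 or 10−6 M. Cells were washed in PBS and lysed in 0.1 M HCl, and intracellular cGMP was measured by ELISA.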
# [8] = Blood pressure and renal function with acute IV infusion; type: in vivo, Fischer rats; details: mean ± SEM, n=4/group; for UV (urine flow): 60 min clearance; for UNaV (urinary sodium excretion rate): flame photometry; for GFR (glomerular filtration rate): inulin clearance; for ΔMAP (change in mean arterial pressure): normal rats
# Procedure, shortened: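 Male Fischer rats (about 2 months, 200–250 g) under isoflurane (2–3% in oxygen) had jugular vein, carotid artery and bladder catheters. After 30 min equilibration with IV inulin and saline, test compound or 0.9% saline vehicle was infused IV with inulin for 75 min, including a 15 min lead-in. BP was recorded and urine collected over a 60 min clearance period. Urinary sodium was measured by flame photometry and inulin by anthrone; GFR was taken from inulin clearance. n=4/group.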
# human pGC-B receptor = molecular target: T1, human pGC-B receptor (Homo sapiens, UniProt P20594); experiment: cGMP generation in HEK293 cells overexpressing human pGC-B; type: cell-based; details: 10 min; for cGMP generation in HEK293 pGC-B cells compared to vehicle: 10^−8.5 to 10^−6 M, 0.5 mM IBMX, intracellular cGMP ELISA, triplicate
# T1 sequence (P20594 23-1047): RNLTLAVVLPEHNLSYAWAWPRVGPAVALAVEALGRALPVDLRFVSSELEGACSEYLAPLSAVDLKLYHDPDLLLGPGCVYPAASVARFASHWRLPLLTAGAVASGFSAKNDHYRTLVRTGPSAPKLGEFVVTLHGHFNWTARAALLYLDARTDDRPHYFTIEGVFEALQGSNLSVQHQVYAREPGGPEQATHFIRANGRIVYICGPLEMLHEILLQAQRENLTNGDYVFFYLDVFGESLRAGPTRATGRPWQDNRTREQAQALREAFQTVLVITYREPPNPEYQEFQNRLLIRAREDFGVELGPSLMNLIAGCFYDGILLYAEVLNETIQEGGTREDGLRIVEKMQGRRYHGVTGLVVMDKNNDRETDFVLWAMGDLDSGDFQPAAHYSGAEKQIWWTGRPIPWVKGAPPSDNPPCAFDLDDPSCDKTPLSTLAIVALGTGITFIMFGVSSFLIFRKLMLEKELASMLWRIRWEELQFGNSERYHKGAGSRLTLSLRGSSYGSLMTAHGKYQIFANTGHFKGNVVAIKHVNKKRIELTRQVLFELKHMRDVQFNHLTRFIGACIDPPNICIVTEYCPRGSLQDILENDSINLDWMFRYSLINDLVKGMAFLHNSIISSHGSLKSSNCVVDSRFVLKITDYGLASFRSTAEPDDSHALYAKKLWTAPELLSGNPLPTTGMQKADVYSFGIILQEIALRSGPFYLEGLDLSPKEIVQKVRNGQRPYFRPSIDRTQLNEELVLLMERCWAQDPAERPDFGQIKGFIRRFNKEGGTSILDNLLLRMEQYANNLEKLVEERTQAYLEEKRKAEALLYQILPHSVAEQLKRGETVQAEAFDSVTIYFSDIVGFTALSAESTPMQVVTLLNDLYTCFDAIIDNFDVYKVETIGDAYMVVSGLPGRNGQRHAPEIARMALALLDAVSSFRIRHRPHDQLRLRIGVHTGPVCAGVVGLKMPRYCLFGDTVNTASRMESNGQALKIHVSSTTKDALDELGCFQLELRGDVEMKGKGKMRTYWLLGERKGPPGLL
# Procedure, shortened: as §3
# [9] = system: human cardiac fibroblasts (HCFs); experiment: cGMP generation in human primary cardiac fibroblasts; type: cell-based; details: 10^−8, 10^−7 and 10^−6 M, 10 min, 0.5 mM IBMX, cGMP ELISA, vs vehicle
# Procedure, shortened: as §4
# [10] = system: human renal fibroblasts (HRFs); experiment: Fibroblast proliferation quantified by cell counting, HRFs; type: cell-based; details: 10^−6 M, TGFβ−1 5 ng/ml, 72 hours, trypan blue, Cedex XS Analyzer (Supplemental Table 2)
# Procedure, shortened: as §2
# human pGC-A receptor = molecular target: T2, human pGC-A receptor (Homo sapiens, UniProt P16066); experiment: cGMP generation in HEK293 cells overexpressing human pGC-A; type: cell-based; details: mean±SEM
# T2 sequence (P16066 33-1061): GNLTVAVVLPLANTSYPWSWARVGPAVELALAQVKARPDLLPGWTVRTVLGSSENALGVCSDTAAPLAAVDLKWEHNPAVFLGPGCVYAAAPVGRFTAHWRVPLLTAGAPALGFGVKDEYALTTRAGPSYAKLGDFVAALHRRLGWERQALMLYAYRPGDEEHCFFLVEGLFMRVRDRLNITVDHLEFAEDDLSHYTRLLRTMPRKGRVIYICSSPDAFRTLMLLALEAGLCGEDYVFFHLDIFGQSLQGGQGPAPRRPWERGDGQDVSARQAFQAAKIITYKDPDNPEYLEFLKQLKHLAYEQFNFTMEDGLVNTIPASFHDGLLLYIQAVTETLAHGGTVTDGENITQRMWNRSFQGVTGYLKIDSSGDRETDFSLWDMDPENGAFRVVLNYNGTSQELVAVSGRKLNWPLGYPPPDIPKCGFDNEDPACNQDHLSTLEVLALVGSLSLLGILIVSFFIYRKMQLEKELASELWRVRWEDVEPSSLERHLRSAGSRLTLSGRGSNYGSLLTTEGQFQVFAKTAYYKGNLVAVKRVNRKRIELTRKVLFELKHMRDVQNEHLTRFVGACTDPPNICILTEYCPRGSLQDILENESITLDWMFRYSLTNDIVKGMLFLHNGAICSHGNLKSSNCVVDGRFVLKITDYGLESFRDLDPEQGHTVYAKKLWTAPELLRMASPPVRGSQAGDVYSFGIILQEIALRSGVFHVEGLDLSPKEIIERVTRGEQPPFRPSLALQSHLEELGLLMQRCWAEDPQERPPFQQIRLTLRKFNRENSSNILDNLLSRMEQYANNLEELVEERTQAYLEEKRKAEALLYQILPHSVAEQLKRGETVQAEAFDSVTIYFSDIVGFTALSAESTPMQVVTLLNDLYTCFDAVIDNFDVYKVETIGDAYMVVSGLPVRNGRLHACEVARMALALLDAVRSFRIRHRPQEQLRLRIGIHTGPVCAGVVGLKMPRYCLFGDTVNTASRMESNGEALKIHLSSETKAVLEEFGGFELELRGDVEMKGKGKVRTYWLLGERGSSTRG
# Procedure, shortened: as §3
# [11] = 48 and 72 hours (data not shown)
# [12] = 24 hours, immunostaining and western blotting
# [13] = High = 455 pmol/kg/min IV infusion
# [14] = Low = 4.55 pmol/kg/min IV infusion
# [15] = Medium = 45.5 pmol/kg/min IV infusion
# Chain of natriuretic peptide clearance receptor (NPRC), tagged with green fluorescence protein (P17342 27-541): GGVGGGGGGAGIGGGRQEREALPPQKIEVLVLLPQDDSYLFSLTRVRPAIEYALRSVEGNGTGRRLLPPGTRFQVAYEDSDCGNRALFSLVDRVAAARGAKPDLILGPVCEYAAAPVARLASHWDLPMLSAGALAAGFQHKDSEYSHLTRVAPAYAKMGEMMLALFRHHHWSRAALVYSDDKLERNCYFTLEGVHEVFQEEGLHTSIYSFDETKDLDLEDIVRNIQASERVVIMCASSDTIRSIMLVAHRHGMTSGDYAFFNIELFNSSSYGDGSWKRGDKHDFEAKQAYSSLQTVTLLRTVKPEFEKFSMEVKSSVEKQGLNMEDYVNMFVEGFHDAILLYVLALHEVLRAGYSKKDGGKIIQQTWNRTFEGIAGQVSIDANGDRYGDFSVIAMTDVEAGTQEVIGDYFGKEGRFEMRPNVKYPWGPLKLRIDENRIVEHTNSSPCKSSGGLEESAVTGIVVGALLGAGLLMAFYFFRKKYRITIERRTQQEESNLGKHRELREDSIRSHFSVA
Substance,cGMP generation in parental HEK293 cells (parental HEK293 cells),Plasma CNP-like levels (CLL) (Plasma CNP-like levels),"UV (urine flow) [8, 13]","UNaV (urinary sodium excretion rate) [8, 13]","GFR (glomerular filtration rate) [8, 13]","UV (urine flow) [8, 14]","UNaV (urinary sodium excretion rate) [8, 14]","GFR (glomerular filtration rate) [8, 14]","ΔMAP (change in mean arterial pressure) [8, 14]","UV (urine flow) [8, 15]","UNaV (urinary sodium excretion rate) [8, 15]","GFR (glomerular filtration rate) [8, 15]","ΔMAP (change in mean arterial pressure) [8, 15]",cGMP generation in HEK293 pGC-B cells compared to vehicle (human pGC-B receptor),also measured
"C53, the 53-AA intermediate form of proCNP processing (peptide)",,,,,,,,,,,,,,,AlphaScreen signal [1]: 200
NH2 - DLRVDTKSRAAWARLLQEHPNARKYKGANKKGLSKGCFGLKLDRIGSMSGLGC – COOH [C53],did not generate cGMP,increased plasma CLL levels in a dose-dependent manner,13.5 ± 2.0 µL/min,1.1±0.3 uEq/min,1.1 ± 0.2 mL/min,13.3 ± 2.0 µL/min,0.9±0.2 uEq/min,1.2 ± 0.1 mL/min,−0.5±1.0 mmHg,11.3 ± 0.8 µL/min,1.0±0.1 uEq/min,1.5 ± 0.1 mL/min,−1.4±1.1 mmHg,significant cGMP generation,"Reduction of differentiation of HRFs to myofibroblasts [2, 11]: not sustained; Differentiation of HRFs to myofibroblasts (α-SMA expression) [2, 12]: significantly reduced the differentiation; HCFs proliferation in the absence of TGFβ−1 stimulation [3]: had no effect on proliferation; Reduction of differentiation of HCFs to myofibroblasts [4, 11]: not sustained; Differentiation of HCFs to myofibroblasts (α-SMA expression) [4, 12]: significantly reduced the differentiation; TGFβ−1 induced HCFs proliferation by cell counting [5]: suppressed TGFβ−1 induced proliferation; HRFs proliferation in the absence of TGFβ−1 stimulation [6]: had no effect on proliferation; Intracellular cGMP in HRFs ([7]; 10^−8, 10^−7 and 10^−6 M, 10 min, 0.5 mM IBMX, cGMP ELISA, vs vehicle, dose-dependent): increased intracellular cGMP levels; cGMP values in HRFs compared to HCFs ([7]; ratio HRFs/HCFs): 16 fold; ΔMAP (change in mean arterial pressure) [8, 13]: −3.7±2.6 mmHg; pGC-B receptor potency compared to CNP (human pGC-B receptor; HEK293 pGC-B cells, 10^−10 to 10^−6 M, cGMP ELISA): no difference observed; Intracellular cGMP in HCFs [9]: increased intracellular cGMP levels; TGFβ−1 induced HRFs proliferation by cell counting [10]: suppressed TGFβ−1 induced proliferation"
"NH2-GLSKGCFGLKLDRIGSMSGLGC-COOH [CNP, C-type natriuretic peptide, reference compound]",did not generate cGMP,increased plasma CLL levels in a dose-dependent manner,9.8 ± 0.3 µL/min,0.9±0.1 uEq/min,1.3 ± 0.1 mL/min,11.3 ± 1.0 µL/min,0.8±0.1 uEq/min,1.2 ± 0.1 mL/min,−0.9±0.9 mmHg,10.0 ± 0.9 µL/min,0.7±0.1 uEq/min,1.2 ± 0.2 mL/min,−1.9±0.5 mmHg,significant cGMP generation,
b-type natriuretic peptide [BNP],,,,,,,,,,,,,,,cGMP in HEK293 pGC-A cells (human pGC-A receptor; 10^−6 M): 1028±73 pmol/mL; cGMP in HEK293 pGC-A cells (human pGC-A receptor; 10^−8 M): 385±66 pmol/mL; cGMP in HEK293 pGC-A cells (human pGC-A receptor; 10^−10 M): 5±1 pmol/mL

# Source: paper PMC6557127 (Journal of molecular and cellular cardiology, 2019)
